# Measurements collected from several papers.
# Each line is one published result; the experiments were not run side by side. pIC50: −log10 of the molar value.
# Target: ALK tyrosine kinase receptor (ALK, Homo sapiens, UniProt Q9UM73)
SMILES,test,setting,pIC50
Cc1cc(-c2ccnc(C#N)c2)n[nH]1,"enzyme activity, inhibitor, TR-FRET",,3.89
CCn1ncc2c1-c1cnc(N)c(c1)O[C@H](C)c1cc(F)ccc1-c1nn(C)nc1C2,"enzyme activity, inhibitor, radiometric",,8.96
Cc1cc(-c2cccc(C#N)c2)n[nH]1,"enzyme activity, inhibitor, TR-FRET",,4.29
COc1cccc(Nc2cnc3[nH]c4ccc(CCc5ccccc5)cc4c3c2)c1,"enzyme activity, inhibitor, ELISA",,< 5.00
CC(C)(C)n1nc(-c2cnc3cc(OC4CC4)ccc3c2)c(C(N)=O)c1N,cell-free assay,,< 5.00
Cc1cc(-c2cc(C#N)ccc2O[C@@H]2C[C@@H]2c2ccc(F)cc2F)n[nH]1,"enzyme activity, inhibitor, TR-FRET",,5.89
C=CC(=O)Nc1cc(Nc2nccc(Nc3cc(Cl)c(F)cc3C(C)(C)O)n2)c(OC)cc1N1CC[C@@H](N(C)C)C1,"enzyme activity, inhibitor",with preincubation,5.93
c1ccc(CCc2ccc3[nH]c4ncc(-c5ccc6c(c5)OCO6)cc4c3c2)cc1,"enzyme activity, inhibitor, ELISA",,< 5.00
COc1ccc2c(Oc3ccc4c(C(=O)Nc5ccccc5N)cccc4c3)ccnc2c1,"enzyme activity, inhibitor",,< 6.30
CC(C)(C)n1nc(-c2ccc3nc(OC4CC4)ccc3c2)c(C(N)=O)c1N,cell-free assay,,< 5.00
O=[N+]([O-])c1cccc(-c2cnc3[nH]c4ccccc4c3c2)c1,"enzyme activity, inhibitor, ELISA",,< 5.00
Cc1cc(Nc2cc(CN3CCOCC3)c3nc(C)c(Cc4ccc(Cl)cc4F)n3n2)n[nH]1,"enzyme activity, inhibitor, TR-FRET",,6.86
Cc1cc(-c2cccc(Cl)c2)n[nH]1,"enzyme activity, inhibitor, TR-FRET",,4.18
Clc1cnc2[nH]c3ccc(-c4ccc(N5CCOCC5)cn4)cc3c2c1,"enzyme activity, inhibitor, ELISA",,< 5.00
